Among all 330,000 compounds or so, about 350 (0.11%) were called active.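 The calls were made as follows: active = activation more than six SD over the plate average, tested at 20 µM; inactive = the rest.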 Shown is part of a subset that was picked to be rich in actives.
What follows are compounds tested against Apelin receptor (Homo sapiens) (UniProt P35414) (assay: agonists of human apelin receptor APJ, primary screen, CHO-K1 cells, PathHunter beta-arrestin, luminescence (AID 2520)). Conditions: at 20 µM, hits give high values, 0% DMSO wells, 100% apelin.
Summary of the method: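 Assay system: CHO-K1 cells stably expressing ProLink-tagged human APJ and arrestin–beta-gal acceptor. Compound dosing: 20 µM single point, 1% DMSO. Times: 16-18 h seeding, 90 min dark compound exposure, 60 min detection. Detection: beta-gal luminescence. Evaluation: APJ–arrestin association signal. Controls: negative DMSO alone, positive Apelin-13 at 10 nM.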

Apelin receptor (Homo sapiens), sequence (P35414 whole entry, looked up): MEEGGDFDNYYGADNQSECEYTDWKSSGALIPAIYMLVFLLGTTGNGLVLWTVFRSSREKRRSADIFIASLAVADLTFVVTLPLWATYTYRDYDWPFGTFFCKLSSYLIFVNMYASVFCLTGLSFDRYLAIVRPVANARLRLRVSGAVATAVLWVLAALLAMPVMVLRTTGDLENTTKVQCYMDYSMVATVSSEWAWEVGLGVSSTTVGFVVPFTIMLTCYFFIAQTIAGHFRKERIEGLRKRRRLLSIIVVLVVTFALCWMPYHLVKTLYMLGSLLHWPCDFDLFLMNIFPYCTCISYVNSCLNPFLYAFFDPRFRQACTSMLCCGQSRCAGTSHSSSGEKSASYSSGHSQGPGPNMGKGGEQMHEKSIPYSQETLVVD

| Compound | activation |
| --- | --- |
| COc1ccc(C)cc1NC(=O)CSc1nnc2ccc(-c3ccccn3)nn12 | 1.64% (inactive) |
| CSc1nccc(NC(=O)c2ccc(C(C)(C)C)cc2)n1 | 1.31% (inactive) |
| O=S(=O)(N1CCCCC1)N1CCNCC1 | 2.29% (inactive) |
| Brc1ccc(CN2CC[C@H]3C=CCc4cccc(c43)C2)cc1 | -1.27% (inactive) |
| Cc1nn(Cc2ccccc2)c(C)c1C(=O)NCCCN1CCCC1=O | -4.22% (inactive) |
| O=C(Nc1ccc(Cl)cc1)c1cc2nc(C3CC3)cc(C(F)(F)F)n2n1 | -4.3% (inactive) |
| O=C(C1CC(=O)N(C2CCCC2)C1)N1CCN(c2cccc(C(F)(F)F)c2)CC1 (configuration not stated) | 5.77% (inactive) |
| FC(F)(F)c1ccc(CN2C[C@@H]3C(c4ccccc4)C4(c5ccccc5)CC3(C4)[C@H]2c2ccccc2)cc1 (some centres not stated) | -0.566% (inactive) |
| Cc1nn(C)cc1N1C(=O)c2cccc3c(N)ccc(c23)C1=O | -0.917% (inactive) |
| COc1cccc(CSc2nc3nc(C)cc(C)n3n2)c1 | -1.45% (inactive) |
| CC(C)NC(=O)Nc1cccc2c1O[C@@H](CN(C)S(=O)(=O)c1ccc(F)cc1)[C@@H](C)CN([C@H](C)CO)C2=O | -0.163% (inactive) |
| CC[C@@]1(C(=O)OC)N[C@H](CN(C)C(C)=O)[C@@H]2C(=O)N(C)C(=O)[C@@H]21 | -1.38% (inactive) |
| CCOc1ccc(CN2CCN(Cc3ccon3)CC2CCO)cc1 (configuration not stated) | -0.588% (inactive) |
| CN1CCN(S(=O)(=O)c2ccc(Nc3ccc(F)cc3)nc2)CC1 | 7.91% (inactive) |
| CCOc1cc2[nH]c(=S)n(CCCN3CCCC3=O)c(=O)c2cc1OCC | 23.3% (active) |
| COc1ccc(S(=O)(=O)N(CC(=O)NCc2ccco2)c2ccc(F)cc2)cc1 | -0.367% (inactive) |

| Compound | activation |
| --- | --- |
| O=[N+]([O-])c1ccccc1N/N=C1\CCc2ccccc21 | -0.52% (inactive) |
| CN(C)c1ccc(C(CC(=O)O)C(=O)O)cc1 (configuration not stated) | -1.37% (inactive) |
| O=c1ccc(-c2ccc(S(=O)(=O)Nc3ccccc3)o2)n[nH]1 | 2.43% (inactive) |
| O=C(c1ccc(-c2ccccc2)cc1)C1CCCN(C(=O)c2cncs2)C1 (configuration not stated) | 1.31% (inactive) |
| CC1=C/C(=N\OS(=O)(=O)c2ccccc2)C=CC1=O | 40.6% (active) |
| COc1cc(NC(=O)COC(=O)c2cc(S(=O)(=O)N3CCOCC3)ccc2F)cc(OC)c1 | -0.441% (inactive) |
| Cc1ccc(-n2nc(N)c3c(=O)oc(N(C)C)nc32)cc1 | -1.59% (inactive) |
| COc1ccccc1Oc1ccc(N2CC(C(=O)OCC(=O)c3ccc(F)cc3)CC2=O)cc1 (configuration not stated) | -2.79% (inactive) |
| Cc1[nH]c(C)c(S(=O)(=O)N2CCN(c3cccc(C(F)(F)F)c3)CC2)c1C(=O)N1CCCC1 | 0.662% (inactive) |
| CCc1nn(-c2cc(Oc3cccc4ccccc34)nc(-c3ccccc3)n2)c(N)c1C#N | -3.92% (inactive) |
| COc1ccc(NC(=O)CC(NC(C)c2ccccc2)C(=O)O)cc1 (configuration not stated) | -1.25% (inactive) |
| CC1(C(=O)NNC(=S)NCC2CCCO2)CC1(Cl)Cl (configuration not stated) | -1.22% (inactive) |
| CC1CN(C(=O)CCC(=O)NCCCN2CCC(Cc3ccccc3)CC2)c2cc(Cl)ccc2O1 (configuration not stated) | -4.59% (inactive) |
| CN1CCC(=O)N([C@H](CO)Cc2ccccc2)CC1 | -1.16% (inactive) |
| Cc1ccc(NC(=O)CN(C)C(=O)c2cccc(S(=O)(=O)N3CCCC3)c2)cc1 | -1.65% (inactive) |
| O=C(CCCn1c(=O)c2sccc2n(CC(=O)NCC2CCCO2)c1=O)NCc1ccco1 (configuration not stated) | -4.48% (inactive) |

Source: PubChem BioAssay AID2520 (Sanford-Burnham Center for Chemical Genomics, 2010)
